ChEMBL document CHEMBL4673198, “Identification of 3-hydroxy-1,2-dimethylpyridine-4(1H)-thione as a metal-binding motif for the inhibition of botulinum neurotoxin A” (RSC Med Chem, 2021)
Calls of active or inactive are those of the source. The calls are words filed in the database; no cut-off is given here.

Assays:
Clostridium botulinum [1] = experiment: Zinc chelating activity mediated inhibition of Clostridium botulinum BoNT/A1 LC (1 to 425 residues) activity using SNAPtide as substrate at 1 mM incubated with enzyme for 30 mins followed by substrate addition and measured for 20 mins by FRET assay relative to control; conditions: time 50.0 min
Procedure, shortened: (§1)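 Enzyme was truncated BoNT/A1 LC (1–425) at 10 nM final, incubated with compound for 30 min at 25 °C in 40 mM HEPES pH 7.4 with 0.01% Triton X-100. SNAPtide substrate followed at 3.8 µM final. Fluorescence rate (ex 490/em 523 nm) read immediately for 20 min. Technical and experimental triplicate.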

[2] = Zinc chelating activity mediated inhibition of Clostridium botulinum BoNT/A1 LC (1 to 425 residues) activity using SNAPtide as substrate incubated with enzyme for 30 mins followed by substrate addition and measured for 20 mins by FRET assay relative to control; procedure, shortened: as §1
Clostridium botulinum [3] = experiment: Zinc chelating activity mediated inhibition of Clostridium botulinum BoNT/A1 LC (1 to 425 residues) activity using SNAPtide as substrate at 50 uM incubated with enzyme for 30 mins followed by substrate addition and measured for 20 mins by FRET assay relative to control; conditions: time 50.0 min; procedure, shortened: as §1
[4] = Zinc chelating activity mediated inhibition of Clostridium botulinum Hall A hyper BoNT/A1activity assessed as inhibition of BoNT/A1-induced neurotoxicity in hIPSC derived GABA neurons by measuring protection against SNAP-25 cleavage incubated for 30 mins post BoNT/A1 addition and measured at 7 hrs post-toxin addition by Western blot analysis
[5] = Selectivity index, ratio of IC50 for zinc chelation-mediated inhibition of Clostridium botulinum BoNT/A1 LC (1 to 425 residues) to IC50 for MMP2 (unknown origin); assay type: toxicity
[6] = Selectivity index, ratio of IC50 for zinc chelation-mediated inhibition of Clostridium botulinum BoNT/A1 LC (1 to 425 residues) to IC50 for MMP13 (unknown origin); assay type: toxicity
[7] = Selectivity index, ratio of IC50 for zinc chelation-mediated inhibition of Clostridium botulinum BoNT/A1 LC (1 to 425 residues) to IC50 for MMP19 (unknown origin); assay type: toxicity
Clostridium botulinum [8] = experiment: Competitive active site zinc chelating activity mediated inhibition of Clostridium botulinum BoNT/A1 LC (1 to 425 residues) activity at 0.1 to 10 uM using SNAPtide as substrate incubated with enzyme for 30 mins in presence of DCHA followed by substrate addition and measured for 20 mins by FRET assay; conditions: dose 0.1-10 µM, time 50.0 min
Procedure, shortened: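 BoNT/A1 LC (1–425), 10 nM final, preincubated with compound for 30 min at room temperature in 40 mM HEPES pH 7.4 with 0.01% Triton X-100. SNAPtide added to 3.8 µM final. Fluorescence rate (ex 490/em 523 nm) read for 20 min. Technical and experimental triplicate.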

[9] = Selectivity index, ratio of IC50 for zinc chelation-mediated inhibition of Clostridium botulinum BoNT/A1 LC (1 to 425 residues) to IC50 for MMP1 (unknown origin); assay type: toxicity
[10] = Selectivity index, ratio of IC50 for zinc chelation-mediated inhibition of Clostridium botulinum BoNT/A1 LC (1 to 425 residues) to IC50 for MMP3 (unknown origin); assay type: toxicity
Clostridium botulinum [11] = experiment: Selectivity index, ratio of IC50 for zinc chelation-mediated inhibition of Clostridium botulinum Hall A hyper BoNT/A1 activity assessed as protection against SNAP-25 cleavage in hIPSC-derived GABA neurons to IC50 for zinc chelation-mediated inhibition of Clostridium botulinum BoNT/A1 LC (1 to 425 residues)
[12] = Selectivity index, ratio of IC50 for zinc chelation-mediated inhibition of Clostridium botulinum BoNT/A1 LC (1 to 425 residues) to IC50 for MMP8 (unknown origin); assay type: toxicity
[13] = Selectivity index, ratio of IC50 for zinc chelation-mediated inhibition of Clostridium botulinum BoNT/A1 LC (1 to 425 residues) to IC50 for MMP7 (unknown origin); assay type: toxicity

| SMILES | IC50 [2] [µM] | inhibition (Clostridium botulinum [3]) [%] | other results |
| --- | --- | --- | --- |
| CCn1ccc(=S)c(O)c1C |  |  | inhibition (Clostridium botulinum [1]): > 95% |
| Cc1c(O)c(=S)ccn1CC12CC3CC(CC(C3)C1)C2 | 4.9 |  |  |
| COc1ccc(Cn2ccc(=S)c(O)c2C)cc1 | 31.9 |  |  |
| Cc1c(O)c(=S)ccn1Cc1ccc(F)cc1 |  | 64 |  |
| Cc1c(O)c(=S)ccn1Cc1ccccc1 |  | 55 |  |
| COc1ccccc1Cn1ccc(=S)c(O)c1C |  | 71 |  |
| Cc1c(O)c(=S)ccn1-c1ccc(Nc2ccccc2)cc1 |  | 14 |  |
| Cc1c(O)c(=S)ccn1C |  |  | inhibition (Clostridium botulinum [1]): > 95% |
| O=C(O)c1ccc2cccc(O)c2n1 |  |  | inhibition (Clostridium botulinum [1]): > 95% |
| O=C(O)c1cccc(C(=O)O)n1 |  |  | inhibition (Clostridium botulinum [1]): > 95% |
| CCc1c(O)c(=S)ccn1CC |  |  | inhibition (Clostridium botulinum [1]): > 95% |
| COc1cccc(Cn2ccc(=S)c(O)c2C)c1 |  | 65 |  |
| COc1ccc(CCn2ccc(=S)c(O)c2C)cc1 |  | 57 |  |
| COc1cccc(CCn2ccc(=S)c(O)c2C)c1 |  | 62 |  |
| Cc1c(O)c(=S)ccn1Cc1ccc(Br)cc1 | 2.2 |  |  |
| Cc1c(O)c(=S)ccn1CCc1ccccc1 |  | 48 |  |
| Cc1c(O)c(=S)ccn1Cc1ccc(Cl)cc1 | 11.3 |  |  |
| CCOc1ccc(-n2ccc(=S)c(O)c2C)cc1 |  | 80 |  |
| Cc1c(O)c(=S)ccn1-c1ccc(F)cc1 |  | 37 |  |
| Cc1ccc(Cn2ccc(=S)c(O)c2C)cc1 | 5 |  |  |
| Cc1c(O)c(=S)ccn1Cc1ccc(Cl)cc1Cl | > 50 |  |  |

| SMILES | IC50 [2] [µM] | inhibition (Clostridium botulinum [3]) [%] | other results |
| --- | --- | --- | --- |
| Cc1c(O)c(=S)ccn1-c1ccc(N2CCOCC2)cc1 |  | 0 |  |
| Cc1c(O)c(=S)ccn1CCc1ccc(Cl)cc1Cl | 1.6 |  | IC50 [4]: 200 µM |
| Cc1c(O)c(=S)ccn1CCc1ccc(-c2ccccc2)cc1 | 1.8 |  | Ratio IC50 [5]: 2; Ratio IC50 [6]: 2; Ratio IC50 [7]: 2; IC50 [4]: 13 µM; Activity (Clostridium botulinum [8]): Active; Ratio IC50 [9]: 2; Ratio IC50 [10]: 2; Ratio IC50 (Clostridium botulinum [11]): 7; Ratio IC50 [12]: 2; Ratio IC50 [13]: 2 |
| c1cnc2c(c1)ccc1cccnc12 |  |  | inhibition (Clostridium botulinum [1]): > 95% |
| Cc1c(O)c(=S)ccn1Cc1ccc(-c2ccc(Cl)cc2)cc1 | 1.3 |  | IC50 [4]: 31 µM |
| Cc1c(O)c(=S)ccn1Cc1ccc(-c2ccc(F)cc2)cc1 | 1.4 |  | IC50 [4]: 33 µM |
| COc1ccc(-n2ccc(=S)c(O)c2C)cc1OC |  | 12 |  |
| Cc1c(O)c(=S)ccn1Cc1cccnc1 |  | 52 |  |
| Cc1c(O)c(=S)ccn1-c1ccc(F)c(C(F)(F)F)c1 |  | 0 |  |
| Cc1c(O)c(=S)ccn1Cc1ccc([N+](=O)[O-])cc1 | 3 |  | IC50 [4]: 100 µM |
| Cc1ccc(CCn2ccc(=S)c(O)c2C)cc1 | 3.2 | 81 |  |
| Cc1c(O)c(=S)ccn1-c1ccc(N)cc1 |  | 16 |  |
| Cc1c(O)c(=S)ccn1Cc1ccc(-c2ccc3ccccc3c2)cc1 |  | 60 |  |
| Cc1c(O)c(=S)ccn1CCC12CC3CC(CC(C3)C1)C2 | > 50 |  |  |
| Cc1c(O)c(=S)ccn1Cc1ccc(O)cc1 | > 50 |  |  |
| Cc1c(O)c(=S)ccn1CCc1ccc(Cl)cc1 | 1.9 |  |  |
| Cc1c(O)c(=S)ccn1-c1cc(C(F)(F)F)cc(C(F)(F)F)c1 |  | 0 |  |
| Cc1ccc(CCn2ccc(=S)c(O)c2C)cc1C | 2.8 |  |  |
| Cc1c(O)c(=S)ccn1Cc1ccc(-c2ccc3c(c2)OCO3)cc1 | 1.4 |  | IC50 [4]: 51 µM |
| Cc1c(O)c(=S)ccn1Cc1ccc(-c2ccc(F)c(F)c2)cc1 | 1.8 |  | IC50 [4]: 39 µM |
| Cc1ccc(CCn2ccc(=S)c(O)c2C)c(C)c1 | 1.7 |  |  |
